Reference: ChEMBL document CHEMBL1154616, “Synthesis and antitumor activity studies of some new fused 1,2,4-triazole derivatives carrying 2,4-dichloro-5-fluorophenyl moiety” (Eur J Med Chem, 2009)

How the values were obtained:
HOP-62 = assay: Anticancer activity against human HOP62 cells after 48 hrs by sulforhodamine B assay; assay type: functional; conditions: HOP-62, 48 h
How it was run: (§1)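 Full 60-cell-line panel, compounds tested over a five-log dose range. Cells are preincubated on microtiter plates, the agent is added, and cultures run 48 h. The end point is sulphorhodamine B protein staining. GI50 is taken as the concentration giving 50% growth inhibition relative to untreated control cells.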

MDA-MB-435 = assay: Anticancer activity against human MDA-MB-435 cells after 48 hrs by sulforhodamine B assay; assay type: functional; conditions: MDA-MB-435, 48 h; how it was run: as §1
NCI-H322M = assay: Anticancer activity against human NCI-H322M cells after 48 hrs by sulforhodamine B assay; assay type: functional; how it was run: as §1
HCC 2998 = assay: Anticancer activity against human HCC2998 cells after 48 hrs by sulforhodamine B assay; assay type: functional; conditions: HCC 2998, 48 h; how it was run: as §1
K562 = assay: Anticancer activity against human K562 cells after 48 hrs by sulforhodamine B assay; assay type: functional; conditions: K562, 48 h; how it was run: as §1
A498 = assay: Anticancer activity against human A498 cells after 48 hrs by sulforhodamine B assay; assay type: functional; conditions: A498, 48 h; how it was run: as §1
SK-MEL-28 = assay: Anticancer activity against human SK-MEL-28 cells after 48 hrs by sulforhodamine B assay; assay type: functional; conditions: SK-MEL-28, 48 h; how it was run: as §1
MDA-MB-231 = assay: Anticancer activity against human MDA-MB-231 cells after 48 hrs by sulforhodamine B assay; assay type: functional; conditions: MDA-MB-231, 48 h; how it was run: as §1
SF-295 = assay: Anticancer activity against human SF295 cells after 48 hrs by sulforhodamine B assay; assay type: functional; conditions: SF-295, 48 h; how it was run: as §1
SNB-75 = assay: Anticancer activity against human SNB75 cells after 48 hrs by sulforhodamine B assay; assay type: functional; conditions: SNB-75, 48 h
How it was run: (§2)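 Cells from the 60-line full panel are preincubated on microtiter plates, then treated across a five-log dose range for 48 h. Growth is read with the protein-binding dye sulforhodamine B. GI50 is the concentration giving 50% growth inhibition relative to untreated control cells.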

DU-145 = assay: Anticancer activity against human DU145 cells after 48 hrs by sulforhodamine B assay; assay type: functional; conditions: DU-145, 48 h; how it was run: as §1
OVCAR-4 = assay: Anticancer activity against human OVCAR4 cells after 48 hrs by sulforhodamine B assay; assay type: functional; conditions: OVCAR-4, 48 h; how it was run: as §1
SK-OV-3 = assay: Anticancer activity against human SKOV3 cells after 48 hrs by sulforhodamine B assay; assay type: functional; conditions: SK-OV-3, 48 h; how it was run: as §1
SF-268 [1] = assay: Anticancer activity against human SF268 cells assessed as cell growth at 100 uM after 48 hrs by sulforhodamine B assay relative to control; assay type: functional; conditions: SF-268, 48 h, read-out: Activity
How it was run: (§3)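 Three-cell-line prescreen (NCI-H460 lung, MCF7 breast, SF 268 CNS), each preincubated on microtiter plates. The agent is added at a single concentration and cultures are incubated 48 h. Growth is read by sulphorhodamine B protein staining and reported as percent growth of treated versus untreated control cells; negative values indicate cell kill.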

NCI/ADR-RES = assay: Anticancer activity against human NCI/ADR-RES cells after 48 hrs by sulforhodamine B assay; assay type: functional; how it was run: as §1
[2] = Acute toxicity in orally dosed Swiss albino mouse after 24 hrs; assay type: organism-based; conditions: in vivo, po
How it was run: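 Male Swiss albino mice (Mus musculus); median lethal dose (LD50) determined after oral dosing, read at 24 h.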

OVCAR-8 = assay: Anticancer activity against human OVCAR8 cells after 48 hrs by sulforhodamine B assay; assay type: functional; conditions: OVCAR-8, 48 h; how it was run: as §1
SNB-19 = assay: Anticancer activity against human SNB19 cells after 48 hrs by sulforhodamine B assay; assay type: functional; conditions: SNB-19, 48 h; how it was run: as §1
LOX IMVI = assay: Anticancer activity against human LOXIMVI cells after 48 hrs by sulforhodamine B assay; assay type: functional; how it was run: as §1
Malme-3M = assay: Anticancer activity against human MALME-3M cells after 48 hrs by sulforhodamine B assay; assay type: functional; how it was run: as §1
T47D = assay: Anticancer activity against human T47D cells after 48 hrs by sulforhodamine B assay; assay type: functional; how it was run: as §2
NCI-H522 = assay: Anticancer activity against human NCI-H522 cells after 48 hrs by sulforhodamine B assay; assay type: functional; conditions: NCI-H522, 48 h; how it was run: as §1
BT-549 = assay: Anticancer activity against human BT549 cells after 48 hrs by sulforhodamine B assay; assay type: functional; conditions: BT-549, 48 h; how it was run: as §1
NCI-H226 = assay: Anticancer activity against human NCI-H226 cells after 48 hrs by sulforhodamine B assay; assay type: functional; conditions: NCI-H226, 48 h; how it was run: as §1
UO-31 = assay: Anticancer activity against human UO31 cells after 48 hrs by sulforhodamine B assay; assay type: functional; conditions: UO-31, 48 h; how it was run: as §2
NCI-H460 [3] = assay: Anticancer activity against human NCI-H460 cells after 48 hrs by sulforhodamine B assay; assay type: functional; conditions: NCI-H460, 48 h; how it was run: as §1
SF-268 [4] = assay: Anticancer activity against human SF268 cells after 48 hrs by sulforhodamine B assay; assay type: functional; conditions: SF-268, 48 h; how it was run: as §1
NCI-H460 [5] = assay: Anticancer activity against human NCI-H460 cells assessed as cell growth at 100 uM after 48 hrs by sulforhodamine B assay relative to control; assay type: functional; conditions: NCI-H460, 48 h, read-out: Activity; how it was run: as §3
A549 = assay: Anticancer activity against human A549 cells after 48 hrs by sulforhodamine B assay; assay type: functional; conditions: A549, 48 h; how it was run: as §1
OVCAR-5 = assay: Anticancer activity against human OVCAR5 cells after 48 hrs by sulforhodamine B assay; assay type: functional; conditions: OVCAR-5, 48 h; how it was run: as §1
UACC-62 = assay: Anticancer activity against human UACC62 cells after 48 hrs by sulforhodamine B assay; assay type: functional; conditions: UACC-62, 48 h; how it was run: as §2
OVCAR-3 = assay: Anticancer activity against human OVCAR-3 cells after 48 hrs by sulforhodamine B assay; assay type: functional; conditions: OVCAR-3, 48 h; how it was run: as §1
SN12C = assay: Anticancer activity against human SN12C cells after 48 hrs by sulforhodamine B assay; assay type: functional; how it was run: as §1
HCT-15 = assay: Anticancer activity against human HCT15 cells after 48 hrs by sulforhodamine B assay; assay type: functional; conditions: HCT-15, 48 h; how it was run: as §1
TK-10 = assay: Anticancer activity against human TK10 cells after 48 hrs by sulforhodamine B assay; assay type: functional; conditions: TK-10, 48 h; how it was run: as §2
M14 = assay: Anticancer activity against human M14 cells after 48 hrs by sulforhodamine B assay; assay type: functional; conditions: M14, 48 h; how it was run: as §1
EKVX = assay: Anticancer activity against human EKVX cells after 48 hrs by sulforhodamine B assay; assay type: functional; how it was run: as §1
ACHN = assay: Anticancer activity against human ACHN cells after 48 hrs by sulforhodamine B assay; assay type: functional; how it was run: as §1
HT-29 = assay: Anticancer activity against human HT-29 cells after 48 hrs by sulforhodamine B assay; assay type: functional; conditions: HT-29, 48 h; how it was run: as §1
KM12 = assay: Anticancer activity against human KM12 cells after 48 hrs by sulforhodamine B assay; assay type: functional; conditions: KM12, 48 h; how it was run: as §1
MCF7 [6] = assay: Anticancer activity against human MCF7 cells assessed as cell growth at 100 uM after 48 hrs by sulforhodamine B assay relative to control; assay type: functional; conditions: MCF7, 48 h, read-out: Activity; how it was run: as §3
UACC-257 = assay: Anticancer activity against human UACC257 cells after 48 hrs by sulforhodamine B assay; assay type: functional; conditions: UACC-257, 48 h; how it was run: as §2
HOP-92 = assay: Anticancer activity against human HOP92 cells after 48 hrs by sulforhodamine B assay; assay type: functional; conditions: HOP-92, 48 h; how it was run: as §1
IGROV-1 = assay: Anticancer activity against human IGROV1 cells after 48 hrs by sulforhodamine B assay; assay type: functional; conditions: IGROV-1, 48 h; how it was run: as §1
SW-620 = assay: Anticancer activity against human SW620 cells after 48 hrs by sulforhodamine B assay; assay type: functional; conditions: SW-620, 48 h; how it was run: as §2
MCF7 [7] = assay: Anticancer activity against human MCF7 cells after 48 hrs by sulforhodamine B assay; assay type: functional; conditions: MCF7, 48 h; how it was run: as §1
PC-3 = assay: Anticancer activity against human PC3 cells after 48 hrs by sulforhodamine B assay; assay type: functional; conditions: PC-3, 48 h; how it was run: as §1
MOLT-4 = assay: Anticancer activity against human MOLT4 cells after 48 hrs by sulforhodamine B assay; assay type: functional; conditions: MOLT-4, 48 h; how it was run: as §1
U-251 = assay: Anticancer activity against human U251 cells after 48 hrs by sulforhodamine B assay; assay type: functional; conditions: U-251, 48 h; how it was run: as §2
CAKI-1 = assay: Anticancer activity against human Caki1 cells after 48 hrs by sulforhodamine B assay; assay type: functional; conditions: CAKI-1, 48 h; how it was run: as §1
HCT-116 = assay: Anticancer activity against human HCT116 cells after 48 hrs by sulforhodamine B assay; assay type: functional; conditions: HCT-116, 48 h; how it was run: as §1
NCI-H23 = assay: Anticancer activity against human NCI-H23 cells after 48 hrs by sulforhodamine B assay; assay type: functional; conditions: NCI-H23, 48 h; how it was run: as §1
786-0 = assay: Anticancer activity against human 786-0 cells after 48 hrs by sulforhodamine B assay; assay type: functional; conditions: 786-0, 48 h; how it was run: as §1
COLO 205 = assay: Anticancer activity against human COLO205 cells after 48 hrs by sulforhodamine B assay; assay type: functional; conditions: COLO 205, 48 h; how it was run: as §1
RXF 393 = assay: Anticancer activity against human RXF393 cells after 48 hrs by sulforhodamine B assay; assay type: functional; conditions: RXF 393, 48 h; how it was run: as §1

`Fc1cc(-c2nnc3n2N=C(c2ccc(Cl)cc2)CS3)c(Cl)cc1Cl` gave a GI50 (HOP-62) of 20.1 µM, a GI50 (MDA-MB-435) of 4.55 µM and a GI50 (NCI-H322M) of 16.2 µM. For the same compound, the GI50 (HCC 2998) was 13.6 µM, the GI50 (K562) was 1.69 µM and the GI50 (A498) was 21 µM. It also gave a GI50 (SK-MEL-28) of 6.41 µM, a GI50 (MDA-MB-231) of 10.8 µM and a GI50 (SF-295) of 15.7 µM. It also gave a GI50 (SNB-75) of 3.37 µM, a GI50 (DU-145) of 3.41 µM and a GI50 (OVCAR-4) of 5.35 µM. It also gave a GI50 (SK-OV-3) of 25.4 µM, a growth at 100 µM (SF-268 [1]) of 3% and a GI50 (NCI/ADR-RES) of 3.12 µM. It also gave an LD50 at 24 h [2] of 227 mg/kg, a GI50 (OVCAR-8) of 14.8 µM and a GI50 (SNB-19) of 19.5 µM. For the same compound, the GI50 (LOX IMVI) was 1.69 µM, the GI50 (Malme-3M) was 2.37 µM and the GI50 (T47D) was 3.9 µM. It also gave a GI50 (NCI-H522) of 1.8 µM, a GI50 (BT-549) of 3.27 µM and a GI50 (NCI-H226) of 18.1 µM. The GI50 (UO-31) was 1.89 µM, the GI50 (NCI-H460 [3]) was 19.1 µM and the GI50 (SF-268 [4]) was 13.2 µM. For the same compound, the growth at 100 µM (NCI-H460 [5]) was 3%, the GI50 (A549) was 18.3 µM and the GI50 (OVCAR-5) was 10.6 µM. It also gave a GI50 (UACC-62) of 3.63 µM, a GI50 (OVCAR-3) of 15.1 µM and a GI50 (SN12C) of 3.6 µM. For the same compound, the GI50 (HCT-15) was 1.86 µM, the GI50 (TK-10) was 3.11 µM and the GI50 (M14) was 4.87 µM. For the same compound, the GI50 (EKVX) was 27.4 µM, the GI50 (ACHN) was 4.82 µM and the GI50 (HT-29) was 4.6 µM. For the same compound, the GI50 (KM12) was 8.08 µM, the growth at 100 µM (MCF7 [6]) was 3% and the GI50 (UACC-257) was 15.7 µM. For the same compound, the GI50 (HOP-92) was 16.4 µM, the GI50 (IGROV-1) was 3.39 µM and the GI50 (SW-620) was 1.91 µM. For the same compound, the GI50 (MCF7 [7]) was 6.24 µM, the GI50 (PC-3) was 18.7 µM and the GI50 (MOLT-4) was 1.06 µM. For the same compound, the GI50 (U-251) was 10.6 µM, the GI50 (CAKI-1) was 4.21 µM and the GI50 (HCT-116) was 2.36 µM. It also gave a GI50 (NCI-H23) of 13.8 µM, a GI50 (786-0) of 2.08 µM and a GI50 (COLO 205) of 7.09 µM. It also gave a GI50 (RXF 393) of 11.4 µM.
